According to ChEMBL document CHEMBL1629431, “Synthesis and antitumor activity of some 2, 3-disubstituted quinazolin-4(3H)-ones and 4, 6- disubstituted- 1, 2, 3, 4-tetrahydroquinazolin-2H-ones” (2010):

Tests used:
Format in all cases: functional
[1] = test system: SR; experiment: Growth inhibition of human SR cells at 10 uM after 48 hrs by coulter counter method; conditions: read-out: GI
Summary of the method: (§1)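 Single high-dose NCI 60-cell-line panel screen across nine tumor subpanels. Test solutions (0.2 mL) were added in duplicate to wells holding 1.8 mL of culture at 6 × 10⁴ cells/mL. Controls got PBS and DMSO at identical dilutions. Incubation was 48 h at 37 °C in humidified 5% CO₂. Cells were diluted 10-fold in saline, Coulter-counted and dilution-corrected. Results were expressed as percent growth inhibition versus control.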

[2] = Growth inhibition of human Hs 578T cells at 10 uM after 48 hrs by coulter counter method; conditions: read-out: GI; summary of the method: as §1
[3] = test system: IGROV-1; experiment: Growth inhibition of human IGROV1 cells at 10 uM after 48 hrs by coulter counter method; conditions: IGROV-1, 48 h, read-out: GI; summary of the method: as §1
[4] = test system: PC-3; experiment: Growth inhibition of human PC3 cells at 10 uM after 48 hrs by coulter counter method; conditions: PC-3, 48 h, read-out: GI; summary of the method: as §1
[5] = test system: MOLT-4; experiment: Growth inhibition of human MOLT4 cells at 10 uM after 48 hrs by coulter counter method; conditions: MOLT-4, 48 h, read-out: GI; summary of the method: as §1
[6] = test system: CCRF-CEM; experiment: Growth inhibition of human CCRF-CEM cells at 10 uM after 48 hrs by coulter counter method; conditions: read-out: GI; summary of the method: as §1
[7] = test system: MDA-MB-231; experiment: Growth inhibition of human MDA-MB-231 cells at 10 uM after 48 hrs by coulter counter method; conditions: MDA-MB-231, 48 h, read-out: GI; summary of the method: as §1
[8] = test system: HT-29; experiment: Growth inhibition of human HT-29 cells at 10 uM after 48 hrs by coulter counter method; conditions: HT-29, 48 h, read-out: GI; summary of the method: as §1
[9] = test system: NCI-H226; experiment: Growth inhibition of human NCI-H226 cells at 10 uM after 48 hrs by coulter counter method; conditions: NCI-H226, 48 h, read-out: GI; summary of the method: as §1
[10] = test system: A549; experiment: Growth inhibition of human A549 cells at 10 uM after 48 hrs by coulter counter method; conditions: A549, 48 h, read-out: GI; summary of the method: as §1
[11] = test system: U-251; experiment: Growth inhibition of human U251 cells at 10 uM after 48 hrs by coulter counter method; conditions: U-251, 48 h, read-out: GI; summary of the method: as §1
[12] = test system: OVCAR-8; experiment: Growth inhibition of human OVCAR8 cells at 10 uM after 48 hrs by coulter counter method; conditions: OVCAR-8, 48 h, read-out: GI; summary of the method: as §1
[13] = test system: SF-268; experiment: Growth inhibition of human SF268 cells at 10 uM after 48 hrs by coulter counter method; conditions: SF-268, 48 h, read-out: GI; summary of the method: as §1
[14] = test system: HCT-116; experiment: Growth inhibition of human HCT116 cells at 10 uM after 48 hrs by coulter counter method; conditions: HCT-116, 48 h, read-out: GI; summary of the method: as §1
[15] = test system: NCI-H23; experiment: Growth inhibition of human NCI-H23 cells at 10 uM after 48 hrs by coulter counter method; conditions: NCI-H23, 48 h, read-out: GI; summary of the method: as §1
[16] = test system: BT-549; experiment: Growth inhibition of human BT549 cells at 10 uM after 48 hrs by coulter counter method; conditions: BT-549, 48 h, read-out: GI; summary of the method: as §1
[17] = test system: T47D; experiment: Growth inhibition of human T47D cells at 10 uM after 48 hrs by coulter counter method; conditions: read-out: GI; summary of the method: as §1
[18] = test system: SN12C; experiment: Growth inhibition of human SN12C cells at 10 uM after 48 hrs by coulter counter method; conditions: read-out: GI; summary of the method: as §1
[19] = test system: MCF7; experiment: Growth inhibition of human MCF7 cells at 10 uM after 48 hrs by coulter counter method; conditions: MCF7, 48 h, read-out: GI; summary of the method: as §1
[20] = test system: 786-0; experiment: Growth inhibition of human 786-0 cells at 10 uM after 48 hrs by coulter counter method; conditions: 786-0, 48 h, read-out: GI; summary of the method: as §1
[21] = test system: HOP-92; experiment: Growth inhibition of human HOP92 cells at 10 uM after 48 hrs by coulter counter method; conditions: HOP-92, 48 h, read-out: GI; summary of the method: as §1
[22] = test system: COLO 205; experiment: Growth inhibition of human COLO205 cells at 10 uM after 48 hrs by coulter counter method; conditions: COLO 205, 48 h, read-out: GI; summary of the method: as §1
[23] = test system: NCI-H522; experiment: Growth inhibition of human NCI-H522 cells at 10 uM after 48 hrs by coulter counter method; conditions: NCI-H522, 48 h, read-out: GI; summary of the method: as §1
[24] = test system: SNB-75; experiment: Growth inhibition of human SNB75 cells at 10 uM after 48 hrs by coulter counter method; conditions: SNB-75, 48 h, read-out: GI; summary of the method: as §1
[25] = test system: MDA-MB-468; experiment: Growth inhibition of human MDA-MB-468 cells at 10 uM after 48 hrs by coulter counter method; conditions: MDA-MB-468, 48 h, read-out: GI; summary of the method: as §1
[26] = test system: SK-MEL-2; experiment: Growth inhibition of human SK-MEL-2 cells at 10 uM after 48 hrs by coulter counter method; conditions: SK-MEL-2, 48 h, read-out: GI; summary of the method: as §1
[27] = test system: SF-539; experiment: Growth inhibition of human SF539 cells at 10 uM after 48 hrs by coulter counter method; conditions: SF-539, 48 h, read-out: GI; summary of the method: as §1
[28] = test system: HL-60(TB); experiment: Growth inhibition of human HL-60(TB) cells at 10 uM after 48 hrs by coulter counter method; conditions: HL-60, 48 h, read-out: GI
Summary of the method: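 Part of the NCI 60-cell-line single-high-dose panel. Cells were seeded at 6 × 10⁴ cells/mL with test solution in duplicate wells, alongside PBS/DMSO controls at identical dilutions. Plates were held 48 h at 37 °C in a humidified 5% CO₂ incubator. Cells were then diluted 10-fold in saline and counted by Coulter counter, with counts corrected for dilution. Results are percent growth of treated cells, reported as GI %.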

[29] = test system: SK-OV-3; experiment: Growth inhibition of human SKOV3 cells at 10 uM after 48 hrs by coulter counter method; conditions: SK-OV-3, 48 h, read-out: GI; summary of the method: as §1
[30] = test system: SK-MEL-28; experiment: Growth inhibition of human SK-MEL-28 cells at 10 uM after 48 hrs by coulter counter method; conditions: SK-MEL-28, 48 h, read-out: GI; summary of the method: as §1
[31] = test system: M14; experiment: Growth inhibition of human M14 cells at 10 uM after 48 hrs by coulter counter method; conditions: M14, 48 h, read-out: GI; summary of the method: as §1
[32] = test system: OVCAR-4; experiment: Growth inhibition of human OVCAR4 cells at 10 uM after 48 hrs by coulter counter method; conditions: OVCAR-4, 48 h, read-out: GI; summary of the method: as §1
[33] = test system: UACC-62; experiment: Growth inhibition of human UACC62 cells at 10 uM after 48 hrs by coulter counter method; conditions: UACC-62, 48 h, read-out: GI; summary of the method: as §1
[34] = test system: K562; experiment: Growth inhibition of human K562 cells at 10 uM after 48 hrs by coulter counter method; conditions: K562, 48 h, read-out: GI; summary of the method: as §1
[35] = test system: UO-31; experiment: Growth inhibition of human UO31 cells at 10 uM after 48 hrs by coulter counter method; conditions: UO-31, 48 h, read-out: GI; summary of the method: as §1
[36] = test system: CAKI-1; experiment: Growth inhibition of human Caki1 cells at 10 uM after 48 hrs by coulter counter method; conditions: CAKI-1, 48 h, read-out: GI; summary of the method: as §1
[37] = test system: KM12; experiment: Growth inhibition of human KM12 cells at 10 uM after 48 hrs by coulter counter method; conditions: KM12, 48 h, read-out: GI; summary of the method: as §1

| Structure (SMILES) | inhibition of growth at 10 µM [1] | inhibition of growth at 10 µM [2] | inhibition of growth at 10 µM [3] | inhibition of growth at 10 µM [4] | inhibition of growth at 10 µM [5] | inhibition of growth at 10 µM [6] | inhibition of growth at 10 µM [7] | inhibition of growth at 10 µM [8] | inhibition of growth at 10 µM [9] | inhibition of growth at 10 µM [10] | inhibition of growth at 10 µM [11] | inhibition of growth at 10 µM [12] | inhibition of growth at 10 µM [13] | inhibition of growth at 10 µM [14] | inhibition of growth at 10 µM [15] | inhibition of growth at 10 µM [16] | inhibition of growth at 10 µM [17] | inhibition of growth at 10 µM [18] | inhibition of growth at 10 µM [19] | inhibition of growth at 10 µM [20] | also measured |
| --- | --- | --- | --- | --- | --- | --- | --- | --- | --- | --- | --- | --- | --- | --- | --- | --- | --- | --- | --- | --- | --- |
| COc1ccc(-n2c(Nc3ccc(S(N)(=O)=O)cc3)nc3ccccc3c2=O)cc1 | 30% | 30% | 30% | 30% | 30% | 30% | 30% | 30% | 30% | 30% | 30% | 30% | 30% | 36.7% | 30% | 30% | 30% | 30% | 30% | 30% | inhibition of growth at 10 µM [21]: 30%; inhibition of growth at 10 µM [22]: 30%; inhibition of growth at 10 µM [23]: 30%; inhibition of growth at 10 µM [24]: 30%; inhibition of growth at 10 µM [25]: 37.5%; inhibition of growth at 10 µM [26]: 30%; inhibition of growth at 10 µM [27]: 30%; inhibition of growth at 10 µM [28]: 30%; inhibition of growth at 10 µM [29]: 30%; inhibition of growth at 10 µM [30]: 30%; inhibition of growth at 10 µM [31]: 30%; inhibition of growth at 10 µM [32]: 30%; inhibition of growth at 10 µM [33]: 30%; inhibition of growth at 10 µM [34]: 47.1%; inhibition of growth at 10 µM [35]: 30%; inhibition of growth at 10 µM [36]: 30%; inhibition of growth at 10 µM [37]: 30% |
| O=c1c2ccccc2nc(Nc2cc(O)nc(S)n2)n1-c1ccc(Cl)cc1 | 36.4% | 30% | 30% | 30% | 30.8% | 30% | 30% | 30% | 30% | 30% | 30% | 30% | 30% | 30% | 30% | 30% | 30% | 30% | 30% | 30% | inhibition of growth at 10 µM [21]: 30%; inhibition of growth at 10 µM [22]: 30%; inhibition of growth at 10 µM [23]: 30%; inhibition of growth at 10 µM [24]: 30%; inhibition of growth at 10 µM [25]: 30%; inhibition of growth at 10 µM [26]: 30%; inhibition of growth at 10 µM [27]: 30%; inhibition of growth at 10 µM [28]: 30%; inhibition of growth at 10 µM [29]: 30%; inhibition of growth at 10 µM [30]: 30%; inhibition of growth at 10 µM [31]: 30%; inhibition of growth at 10 µM [32]: 30%; inhibition of growth at 10 µM [33]: 30%; inhibition of growth at 10 µM [34]: 36.5%; inhibition of growth at 10 µM [35]: 30%; inhibition of growth at 10 µM [36]: 30%; inhibition of growth at 10 µM [37]: 30% |
| O=C1Nc2ccc(C(=O)Nc3ccccn3)cc2C(c2ccc(Cl)cc2)N1 (stereo unspecified) | 30% | 30% | 30% | 32.9% | 33.9% | 30% | 30% | 37.4% | 30% | 30% | 30% | 30% | 30% | 39.8% | 30.4% | 31.8% | 44.9% | 30% | 39.2% | 30% | inhibition of growth at 10 µM [21]: 30%; inhibition of growth at 10 µM [22]: 30%; inhibition of growth at 10 µM [23]: 30%; inhibition of growth at 10 µM [24]: 30%; inhibition of growth at 10 µM [25]: 30%; inhibition of growth at 10 µM [26]: 30%; inhibition of growth at 10 µM [27]: 30%; inhibition of growth at 10 µM [28]: 30%; inhibition of growth at 10 µM [29]: 30%; inhibition of growth at 10 µM [30]: 30%; inhibition of growth at 10 µM [31]: 30%; inhibition of growth at 10 µM [32]: 30%; inhibition of growth at 10 µM [33]: 30%; inhibition of growth at 10 µM [34]: 30%; inhibition of growth at 10 µM [35]: 41.8%; inhibition of growth at 10 µM [36]: 30%; inhibition of growth at 10 µM [37]: 30% |
